T cruzi growth-1 – T. cruzi proliferation inhibition; T. cruzi beta-gal in NIH3T3, GalScreen luminescence, 90 h; inhibition, % at 8.34 µM; 5.9% of 77,000 active; AID 624255;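 active means mean inhibition above about 93%, with at least 55% of replicates each passing it, limit read from the data, passing the limit was not always enough; inconclusive means only one of those two conditions holds; inactive means neither condition holds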
IDH1 mut inh – inhibitors of human IDH1 R132H; O75874; IDH1 R132H reductase, diaphorase/resazurin fluorescence, 60 min; inhibition, % at 10 µM; 0.18% of 70,000 active; AID 624101; in the data active means inhibition above about 34%; inconclusive means no clear call, values can overlap the other calls; inactive means below about 11%;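 further: 0% = DMSO and 100% = no enzyme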
KDM4C inh – blocks human GASC-1 (KDM4C) demethylase activity; Q9H3R0; GST-KDM4C 2-372, H3K9me3 peptide, LANCE TR-FRET; 0.15% of 96,000 active; inhibition, % at 12.5 µM;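 active means mean replicate inhibition above about 25%, with at least 55% of replicates also reaching it, limit read from the data, passing the limit was not always enough; inconclusive means only one of those two conditions met; inactive means neither condition met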
Target sequence (Q9H3R0 2-372 limits assumed): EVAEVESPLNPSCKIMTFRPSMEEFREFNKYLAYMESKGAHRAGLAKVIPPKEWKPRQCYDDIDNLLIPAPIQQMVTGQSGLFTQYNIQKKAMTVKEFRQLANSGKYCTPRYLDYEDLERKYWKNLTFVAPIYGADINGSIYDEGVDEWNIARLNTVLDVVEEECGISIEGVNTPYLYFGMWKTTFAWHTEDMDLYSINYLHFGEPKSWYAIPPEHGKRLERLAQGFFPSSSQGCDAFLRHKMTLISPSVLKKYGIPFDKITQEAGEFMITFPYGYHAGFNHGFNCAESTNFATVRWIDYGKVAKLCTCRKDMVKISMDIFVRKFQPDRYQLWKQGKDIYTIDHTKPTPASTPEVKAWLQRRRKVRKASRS
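Test system: N-terminal GST-fused human GASC-1 (KDM4C) fragment, residues 2-372; quantity: GASC-1 enzyme at 10 nM final in reaction; dosing: single dose; schedule: 30 min demethylation and 1 h detection at room temperature; signal: LANCE TR-FRET, excitation 340 nm, emissions 618 and 671 nm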
T cruzi growth-2 – Trypanosoma cruzi proliferation inhibition | shares compounds with T cruzi growth-1 | AID 651739 | T. cruzi beta-gal in NIH3T3, GalScreen luminescence, 90 h | inhibition, % at 8.35 µM | 72% of 5,600 active;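 active means mean replicate inhibition above about 95% and at least 55% of replicates individually reaching it, limit read from the data; inconclusive means only one of the two criteria is met; inactive means neither criterion is met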
T cruzi growth-3 – Trypanosoma cruzi proliferation inhibition. shares compounds with T cruzi growth-1. T. cruzi beta-gal in NIH3T3, GalScreen luminescence, 90 h. inhibition, % at 2.09 µM. 21% of 5,600 active. AID 651740;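 active means mean inhibition above about 95%, with at least 55% of replicates also reaching it, limit read from the data; inconclusive means meets just one of the two conditions; inactive means meets neither condition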;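 further: plate controls were neutral control median for no effect and positive control median for full effect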
3T3 cytotox – NIH/3T3 (mouse) viability loss; shares compounds with T cruzi growth-1; NIH/3T3 viability, CellTiter-Glo ATP luminescence, 90 h; cytotoxicity (signal decrease), % at 8.35 µM; 14% of 5,600 active;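 active means mean signal decrease across replicates above about 35% based on untreated-well scatter, with enough replicates individually passing, limit read from the data; inconclusive means no rule stated though some were filed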;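 further: 0% = median of neutral control wells and 100% = median of positive control wells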
3T3 cytotox 2 – kills mouse NIH/3T3 fibroblasts; shares compounds with T cruzi growth-1; NIH/3T3 viability, CellTiter-Glo ATP luminescence, 90 h; inhibition, % at 24.9 µM; 56% of 5,600 active;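 active means mean loss of cell viability signal at or above a set limit, and enough replicates individually reaching it; inconclusive means meets only the mean limit or only the replicate share; inactive means meets neither condition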;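 further: 0% = median of neutral control wells and 100% = median of positive control wells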
* marks the source's active call; other numbers are inactive results; ? = inconclusive; nt = no result given. The entries come from a sample that favours hits as a whole.

SMILES	T cruzi growth-1	IDH1 mut inh	KDM4C inh	T cruzi growth-2	T cruzi growth-3	3T3 cytotox	3T3 cytotox 2
O=C(Nc1ccc2c(c1)OCO2)N[C@@H]1CC[C@@H](CCNC(=O)C2CC2)O[C@H]1CO	-67	0	1	nt	nt	nt	nt
COc1cccc(-c2ccc3c(c2)O[C@@H](CN(C)Cc2cccnc2)[C@@H](C)CN([C@@H](C)CO)S3(=O)=O)c1	95*	5	0	?	72	16	53*
COc1ccccc1NC(=O)N1CCCCN2[C@H](CO)[C@H](c3ccc(-c4cccc(F)c4)cc3)[C@@H]2C1	115*	nt	-2	101*	110*	22	37*
O=C(C1CCOCC1)N1CC[C@@H]2[C@H]1c1cc(-c3ccc(F)cc3)ccc1N[C@@H]2CO	105*	nt	3	?	82	-9	23
C[C@H]1CCCCO[C@H](CN(C)C(=O)C2CCCCC2)[C@@H](C)CN([C@@H](C)CO)C(=O)c2cc(NC(=O)Nc3cccc4ccccc34)ccc2O1	?	nt	-3	98*	104*	9	29
N#Cc1cccc(-c2ccc(C3[C@@H]4CN(C(=O)c5ccncc5)C[C@H]3N4)cc2)c1 (stereo not given in full)	nt	nt	0	nt	nt	nt	nt
CCCNC(=O)N1[C@H](CO)[C@H]2c3ccccc3N(C)C[C@H]21	29	nt	0	nt	nt	nt	nt
CS(=O)(=O)N(CC(=O)Nc1cccc(Br)c1)c1cccc(Cl)c1	nt	0	nt	nt	nt	nt	nt
C[C@H](CO)N1C[C@H](C)[C@H](CN(C)Cc2ccc(Oc3ccccc3)cc2)Oc2c(NC(=O)NC3CCCCC3)cccc2C1=O	?	nt	0	100*	105*	?	52*
COc1ccccc1C#Cc1ccc([C@@H]2[C@@H](C#N)N(C(=O)C3CC3)[C@@H]2CO)cc1	80	nt	-1	nt	nt	nt	nt
N#Cc1c(C(F)(F)F)cc(-c2ccc(Br)cc2)nc1SCCC(=O)O	nt	0	nt	nt	nt	nt	nt
O=C(C[C@H]1CC[C@@H]2[C@H](COC[C@@H](O)CN2Cc2ccc(Oc3ccccc3)cc2)O1)N1CCOCC1	12	nt	2	nt	nt	nt	nt
O=C(Nc1ccccc1F)N1CCCCN2[C@H](CO)[C@H](c3ccc(C4=CCCC4)cc3)[C@H]2C1	103*	nt	-1	92	68	14	103*
COc1ccc(S(=O)(=O)Nc2ccc3c(c2)C(=O)N([C@@H](C)CO)C[C@@H](C)[C@@H](CN(C)S(=O)(=O)c2ccc(F)cc2)OCCCC[C@@H](C)O3)cc1	79	1	-1	nt	nt	nt	nt
O=C(c1ccc(F)cc1)N1CCCCN2[C@H](CO)[C@@H](c3ccc(-c4ccc(F)cc4)cc3)[C@@H]2C1	100*	nt	nt	99*	103*	18	104*
NC(=O)c1ccccc1NC(=O)COc1cc(Cl)c(Cl)cc1Cl	nt	0	nt	nt	nt	nt	nt
O=C(NCCCN1CCCC1=O)c1cc2ccccc2oc1=O	nt	0	nt	nt	nt	nt	nt
O=C(Nc1ccc(F)cc1)N1C[C@@H]2[C@H](c3ccccc31)[C@H](CO)N2C(=O)c1ccccc1	51	nt	14	nt	nt	nt	nt
OC[C@H]1[C@@H](c2ccc(-c3ccc(F)cc3)cc2)[C@@H]2CN(Cc3cccnc3)CCCCN12	99*	nt	-1	99*	34	29	105*
Cc1cc(C(=O)Nc2cccc3c2O[C@H](CN(C)Cc2ccc(C(=O)Nc4ccccc4N)cc2)[C@H](C)CN([C@@H](C)CO)C3=O)n(C)n1	93*	nt	-1	91	66	46*	91*
COc1ccc(S(=O)(=O)N2CCCCN3[C@H](CO)[C@@H](c4ccc(C#CCC(C)C)cc4)[C@@H]3C2)cc1	38	nt	7	nt	nt	nt	nt
